Results pooled from the literature.
Compare with care: the assays were run in different laboratories.
Target: Protein kinase C eta type (PRKCH, Homo sapiens, UniProt P24723)

Compound	effect on	technique	concentration	remaining binding
CCCCN(CCCC)C(=O)CN1C[C@H](c2cc(OC)c3c(c2)OCO3)[C@@H](C(=O)O)[C@@H]1CC(C)(C)CCC	cell-free assay	competition with immobilised ligand	1 µM	100%
CN(C)c1nccc(-c2cnc3ncccn23)n1	binding		1 µM	100%
COc1ncc2cc3ccccc3nc2c1C#N	cell-free assay	competition with immobilised ligand	5 µM	90%
CCCOc1ccc([C@@H]2[C@@H](C(=O)O)[C@H](c3ccc4c(c3)OCO4)CN2CC(=O)Nc2c(CC)cccc2CC)cc1	cell-free assay	competition with immobilised ligand	1 µM	100%
N[C@H]1CCN(c2nccc(-c3cnn4ncccc34)n2)C1	binding		1 µM	88%
O=C(c1ccc(Nc2ncc(Cl)c(-c3ccc(Cl)s3)n2)cc1)N1CCC(N2CCCC2)CC1	binding	competition with immobilised ligand	1 µM	46%
c1cnn2ncc(-c3ccnc(N4CCC45COC5)n3)c2c1	binding		1 µM	88%
CNC(=O)Nc1ccc2c(c1)CC[C@@]21OC(=O)N(CC(=O)N(Cc2ccc(F)cc2)[C@@H](C)C(F)(F)F)C1=O	cell-free assay	competition with immobilised ligand	1 µM	93%
F[C@@H]1CCN(c2nccc(-c3cnn4ncccc34)n2)C1	binding		1 µM	100%
CC(=O)Nc1c(C(C)=O)c(=O)n(C)c2nc(-c3ccc(Cl)cc3Cl)c(-c3ccc(Cl)cc3)cc12	cell-free assay	competition with immobilised ligand	1 µM	100%
CCN1CCN(Cc2ccc(C(=O)Nc3ccc(C)c(Oc4ccc5c(c4)CC(=O)N5)c3)cc2C(F)(F)F)CC1	binding	competition with immobilised ligand	1 µM	100%
O=C(NCCCN1CCOCC1)c1ccc(Nc2nccc(-c3cc4ccccc4s3)n2)cc1	binding	competition with immobilised ligand	1 µM	84%
O=C(Nc1cnc(Oc2ccc(F)cc2)nc1)N1CCc2ncccc2[C@@H]1c1ccc(F)cc1	cell-free assay	competition with immobilised ligand	1 µM	76%
O=C(Nc1c[nH]nc1C(=O)NC1CCNCC1)c1cc(F)cc(F)c1	binding	competition with immobilised ligand	1 µM	73%
CN(CCCC(F)(F)F)c1nccc(-c2cnn3ncccc23)n1	binding		1 µM	89%
O=C(NCCCN1CCOCC1)c1ccc(Nc2ncc(Cl)c(-c3ccc(Cl)s3)n2)cc1	binding	competition with immobilised ligand	1 µM	100%
COc1cnc(Nc2cccc(S(N)(=O)=O)c2)nc1N1CCN(c2ccccc2)CC1	binding	competition with immobilised ligand	1 µM	100%
Cc1cnn2ncc(-c3ccnc(N(C)C)n3)c2c1	binding		1 µM	100%
C[C@@H](c1ccc(-n2cnc3c(N)ncnc32)cc1)N1CCc2nn(C)c(Cc3ccccc3)c2C1=O	binding	competition with immobilised ligand	0.1 µM	100%
C[C@H](c1ccnc(Nc2nc3ccc(-c4cc(N(C)C)ncn4)cc3[nH]2)c1)N1CCN(C(=O)CC(F)(F)F)CC1	cell-free assay	competition with immobilised ligand	0.1 µM	84%
CC1CCCN1c1nccc(-c2cnn3ncccc23)n1 (stereo not shown)	binding		1 µM	100%
Nc1ncc2c(n1)-c1c([nH]c3ccc(C#CC4CC4)cc13)CCCC2	binding	competition with immobilised ligand	1 µM	100%
